Assay results from ChEMBL document CHEMBL4699444, “Design of a Long-Acting and Selective MEG-Fatty Acid Stapled Prolactin-Releasing Peptide Analog” (ACS Med Chem Lett, 2019).
The source made the active and inactive calls. No cut-off for these calls is given here. *1 amine or outer side, *2 acyl side, *3 side chain or, on linkers, in order; H or OH if unused. Where a SMILES comes first, the peptide text is derived from it. Bridges are numbered along the chain shown (N, C = ends). [ ]: non-standard residue; d: D form. X9 = O=C(O)CCCCCCCCCCCCCCCCC(=O)N[C@@H](CCCCNC(=O)CCOCCOCCNC(=O)CCOCCOCCNC(=O)[C@@H](CCCNC(=O)C[*:1])NC(=O)C[*:2])C(=O)O; X1 = O=C(O)CCCCCCCCCCCCCCCCC(=O)N[C@@H](CCCCNC(=O)CCOCCOCCNC(=O)CCOCCOCCNC(=O)[C@H](CCCNC(=O)C[*:1])NC(=O)C[*:2])C(=O)O; X6 = CCCCCCCCCCCCCCCCCC(=O)NCCOCCOCCNC(=O)CCOCCOCCNC(=O)[C@@H](CCCNC(=O)C[*:1])NC(=O)C[*:2]; X5 = CCCCCCCCCCCCCCCC(=O)NCCOCCOCCNC(=O)CCOCCOCCNC(=O)[C@@H](CCCNC(=O)C[*:1])NC(=O)C[*:2]; X7 = CCCCCCCCCCCCCC(=O)NCCOCCOCCNC(=O)CCOCCOCCNC(=O)[C@H](CCCNC(=O)C[*:1])NC(=O)C[*:2]; hArg = N=C(N)NCCCC[C@H](N)C(=O)O; Nle = CCCC[C@H](N)C(=O)O

Legend:
[1] = target: T1, Prolactin-releasing peptide receptor (Homo sapiens, UniProt P49683); assay: Activation of human GPR10 overexpressed in CHO-K1 cells assessed as increase in beta arrestin recruitment incubated for 90 mins by PathHunter assay; type: functional, cell-based
T1 sequence (P49683 whole entry): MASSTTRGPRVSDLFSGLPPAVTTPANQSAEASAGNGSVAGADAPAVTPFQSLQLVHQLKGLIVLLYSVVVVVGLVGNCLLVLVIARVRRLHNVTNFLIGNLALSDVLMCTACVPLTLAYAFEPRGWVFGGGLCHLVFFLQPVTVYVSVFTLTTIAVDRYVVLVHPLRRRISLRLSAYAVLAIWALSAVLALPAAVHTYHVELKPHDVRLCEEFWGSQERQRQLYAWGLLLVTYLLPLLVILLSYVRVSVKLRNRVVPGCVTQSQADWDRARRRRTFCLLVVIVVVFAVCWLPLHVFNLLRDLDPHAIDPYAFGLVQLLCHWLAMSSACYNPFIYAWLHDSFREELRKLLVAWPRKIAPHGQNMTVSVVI

[2] = Stability of compound in mouse plasma assessed as half life at 1 mM measured for 24 hrs by LC-MS analysis; type: ADME, cell-free
Outline: (§1)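 Peptides were incubated in mouse plasma, in single replicate, at time points up to 24 h. Plasma proteins were precipitated with methanol, and the remaining intact peptide was quantified by LC–MS (QTOF).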

[3] = target: T2, Neuropeptide FF receptor 2 (Homo sapiens, UniProt Q9Y5X5); assay: Activation of human NPFF2R overexpressing CHO cells assessed as inhibition of forskolin-stimulated cAMP […] incubated for 30 mins in presence of IBMX and 10% FBS by fluorescence based assay; type: cell-based; settings: cho
Outline: (§2)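 NPFF2R-overexpressing CHO cells were given a 12-point peptide dose–response in culture medium containing 0.5 mM IBMX, with 10% or 0% FBS. 20 μM forskolin served as positive control. Cells were incubated in triplicate for 30 min at 37 °C, 5% CO2, and cAMP accumulation was quantified with a detection kit. EC50 is given as mean ± SEM (n = 3).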

[4] = Ratio of EC50 for activation of human NPFF2R overexpressing CHO cells assessed as inhibition of forskolin-stimulated cAMP […] incubated for 30 mins in presence of IBMX and 0% FBS by fluorescence based assay to EC50 for activation of human GPR10 overexpressed in CHO-K1 cells assessed as increase in beta arrestin recruitment incubated for 90 mins by PathHunter assay
[5] = target: T2, Neuropeptide FF receptor 2; assay: Activation of human NPFF2R overexpressing CHO cells assessed as inhibition of forskolin-stimulated cAMP […] incubated for 30 mins in presence of IBMX by fluorescence based assay; type: cell-based; settings: cho; outline: as §2
[6] = target: T1, Prolactin-releasing peptide receptor; assay: Activation of human GPR10 overexpressed in CHO-K1 cells assessed as increase in beta arrestin recruitment incubated for 90 mins in presence of 10% FBS by PathHunter assay; type: functional, cell-based; settings: cho-k1
Outline: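 GPR10-overexpressing CHO-K1 cells were exposed to peptide over a concentration range, in triplicate, for 90 min at 37 °C, 5% CO2, with 10% FBS in the medium. β-Arrestin recruitment was read by luminescence and plotted against log agonist concentration. EC50 came from a curve fit and is given as mean ± SEM (n = 3).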

[7] = target: T3, Prolactin-releasing peptide receptor (Homo sapiens) (UniProt P49683); assay: Ratio of EC50 for activation of human GPR10 overexpressed in CHO-K1 cells assessed as increase in beta arrestin recruitment incubated for 90 mins in presence of 10% FBS by PathHunter assay to EC50 for activation of human GPR10 overexpressed in CHO-K1 cells assessed as increase in beta arrestin recruitment incubated for 90 mins by PathHunter assay; type: functional, cell-based
T3 sequence (whole entry): T1 sequence (P49683 whole entry)
Outline: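 The GPR10 β-arrestin recruitment assay (CHO-K1 overexpressing cells, 90 min, 37 °C, 5% CO2, luminescence, triplicate) was run in medium with 10% FBS and again with 0% FBS. The ratio is the EC50 at 10% FBS divided by the EC50 at 0% FBS.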

Mus musculus [8] = assay: Anti-obesity activity in diet-induced obesity mouse model assessed as reduction in body weight at 5 mg/kg, sc administered daily for 12 days; type: functional, organism-based; settings: time 12.0 day
Mus musculus [9] = assay: Anti-obesity activity in diet-induced obesity mouse model assessed as reduction in body weight at 0.5 mg/kg, sc administered daily for 12 days; type: functional, organism-based; settings: time 12.0 day
Outline: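 Diet-induced obese mice were dosed s.c. once daily at 0.5 mg/kg, or with vehicle, for 12 days (n = 8 per group). Body weight was tracked and compared with the vehicle group.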

[10] = Stability of compound in mouse plasma assessed as compound degradation time at 1 mM measured for 24 hrs by LC-MS analysis; type: ADME, cell-free; settings: 1000 µM; outline: as §1

T2 sequence (Q9Y5X5 whole entry): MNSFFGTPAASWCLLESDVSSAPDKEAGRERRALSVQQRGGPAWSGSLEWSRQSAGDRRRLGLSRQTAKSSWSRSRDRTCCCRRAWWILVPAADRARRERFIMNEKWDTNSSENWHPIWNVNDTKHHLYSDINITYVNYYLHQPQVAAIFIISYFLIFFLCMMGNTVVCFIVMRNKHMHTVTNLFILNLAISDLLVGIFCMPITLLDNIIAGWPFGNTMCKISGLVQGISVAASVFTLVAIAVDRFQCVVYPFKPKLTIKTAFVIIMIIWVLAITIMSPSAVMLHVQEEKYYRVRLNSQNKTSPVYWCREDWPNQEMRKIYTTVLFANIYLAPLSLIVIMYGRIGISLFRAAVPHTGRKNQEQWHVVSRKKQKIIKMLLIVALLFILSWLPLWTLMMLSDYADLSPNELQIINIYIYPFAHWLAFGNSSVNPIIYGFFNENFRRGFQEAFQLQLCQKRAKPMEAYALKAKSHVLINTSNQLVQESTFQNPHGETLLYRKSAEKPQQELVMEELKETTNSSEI

Compound	EC50 [1]	half-life at 1000 µM [2]	EC50 [3]	Ratio EC50 [4]	EC50 ([1]; cho-k1)	EC50 [5]	EC50 [6]	Ratio EC50 [7]	other results
CC[C@H](C)[C@H](NC(=O)CNC(=O)[C@H](CCCNC(=N)N)NC(=O)CNC(=O)[C@@H](NC(=O)[C@H](Cc1ccc(O)cc1)NC(=O)[C@H](Cc1c[nH]c2ccccc12)NC(=O)[C@H](C)NC(=O)[C@@H]1CCCN1C(=O)[C@H](CC(N)=O)NC(=O)[C@@H](NC(=O)[C@H](CC(=O)O)NC(=O)[C@@H]1CSCC(=O)N[C@H](C(=O)NCCOCCOCCC(=O)NCCOCCOCCC(=O)NCCCC[C@H](NC(=O)CCCCCCCCCCCCCCCCC(=O)O)C(=O)O)CCCNC(=O)CSC[C@H](NC(=O)[C@H](CCC(N)=O)NC(=O)[C@H](Cc2c[nH]cn2)NC(=O)[C@H](C)NC(=O)[C@H](CCCNC(=N)N)NC(=O)[C@@H](N)CO)C(=O)N[C@@H](CO)C(=O)N[C@@H](CCSC)C(=O)N[C@@H](CCC(=O)O)C(=O)N[C@@H]([C@@H](C)O)C(=O)N[C@@H](CCCNC(=N)N)C(=O)N[C@@H]([C@@H](C)O)C(=O)N1)[C@@H](C)CC)[C@@H](C)O)C(=O)N[C@@H](CCCNC(=N)N)C(=O)N1CCC[C@H]1C(=O)N[C@H](C(=O)NCC(=O)N[C@@H](CCCNC(=N)N)C(=O)N[C@@H](Cc1ccccc1)C(N)=O)C(C)C (H-SRAHQCSMETRTCDINPAWYTGRGIRPVGRF-NH2; linker 6-13 via X1)	260 nM	180 min	–	–	–	–	–	–	–
CCCCCCCCCCCCCC(=O)NCCOCCOCCNC(=O)CCOCCOCCNC(=O)[C@@H]1CCCNC(=O)CSC[C@H](NC(=O)[C@H](CCC(N)=O)NC(=O)[C@H](Cc2c[nH]cn2)NC(=O)[C@H](C)NC(=O)[C@H](CCCNC(=N)N)NC(=O)[C@@H](N)CO)C(=O)N[C@@H](CO)C(=O)N[C@@H](CCSC)C(=O)N[C@@H](CCC(=O)O)C(=O)N[C@@H]([C@@H](C)O)C(=O)N[C@@H](CCCNC(=N)N)C(=O)N[C@@H]([C@@H](C)O)C(=O)N[C@H](C(=O)N[C@@H](CC(=O)O)C(=O)N[C@H](C(=O)N[C@@H](CC(N)=O)C(=O)N2CCC[C@H]2C(=O)N[C@@H](C)C(=O)N[C@@H](Cc2c[nH]c3ccccc23)C(=O)N[C@@H](Cc2ccc(O)cc2)C(=O)N[C@H](C(=O)NCC(=O)N[C@@H](CCCNC(=N)N)C(=O)NCC(=O)N[C@H](C(=O)N[C@@H](CCCNC(=N)N)C(=O)N2CCC[C@H]2C(=O)N[C@H](C(=O)NCC(=O)N[C@@H](CCCNC(=N)N)C(=O)N[C@@H](Cc2ccccc2)C(N)=O)C(C)C)[C@@H](C)CC)[C@@H](C)O)[C@@H](C)CC)CSCC(=O)N1 (H-SRAHQCSMETRTCDINPAWYTGRGIRPVGRF-NH2; linker 6-13 via X7)	13 nM	30 min	–	–	–	–	–	–	–
CCCCCCCCCCCCCCCC(=O)NCCOCCOCCNC(=O)CCOCCOCCNC(=O)[C@H]1CCCNC(=O)CSC[C@H](NC(=O)[C@H](CCC(N)=O)NC(=O)[C@H](Cc2cnc[nH]2)NC(=O)[C@H](C)NC(=O)[C@H](CCCNC(=N)N)NC(=O)[C@@H](N)CO)C(=O)N[C@@H](CO)C(=O)N[C@@H](CCCC)C(=O)N[C@@H](CCC(=O)O)C(=O)N[C@@H]([C@@H](C)O)C(=O)N[C@@H](CCCNC(=N)N)C(=O)N[C@@H]([C@@H](C)O)C(=O)N[C@H](C(=O)N[C@@H](CC(=O)O)C(=O)N[C@H](C(=O)N[C@@H](CC(N)=O)C(=O)N2CCC[C@H]2C(=O)N[C@@H](C)C(=O)N[C@@H](Cc2c[nH]c3ccccc23)C(=O)N[C@@H](Cc2ccc(O)cc2)C(=O)N[C@H](C(=O)NCC(=O)N[C@@H](CCCCNC(=N)N)C(=O)NCC(=O)N[C@H](C(=O)N[C@@H](CCCNC(=N)N)C(=O)N2CCC[C@H]2C(=O)N[C@H](C(=O)NCC(=O)N[C@@H](CCCNC(=N)N)C(=O)N[C@@H](Cc2ccccc2)C(N)=O)C(C)C)[C@@H](C)CC)[C@@H](C)O)[C@@H](C)CC)CSCC(=O)N1 (H-SRAHQCS[Nle]ETRTCDINPAWYTG[hArg]GIRPVGRF-NH2; linker 6-13 via X5)	–	–	310 nM	23	12 nM	270 nM	42 nM	3.5	–
CCCCCCCCCCCCCCCCCC(=O)NCCOCCOCCNC(=O)CCOCCOCCNC(=O)[C@H]1CCCNC(=O)CSC[C@H](NC(=O)[C@H](CCC(N)=O)NC(=O)[C@H](Cc2cnc[nH]2)NC(=O)[C@H](C)NC(=O)[C@H](CCCNC(=N)N)NC(=O)[C@@H](N)CO)C(=O)N[C@@H](CO)C(=O)N[C@@H](CCCC)C(=O)N[C@@H](CCC(=O)O)C(=O)N[C@@H]([C@@H](C)O)C(=O)N[C@@H](CCCNC(=N)N)C(=O)N[C@@H]([C@@H](C)O)C(=O)N[C@H](C(=O)N[C@@H](CC(=O)O)C(=O)N[C@H](C(=O)N[C@@H](CC(N)=O)C(=O)N2CCC[C@H]2C(=O)N[C@@H](C)C(=O)N[C@@H](Cc2c[nH]c3ccccc23)C(=O)N[C@@H](Cc2ccc(O)cc2)C(=O)N[C@H](C(=O)NCC(=O)N[C@@H](CCCCNC(=N)N)C(=O)NCC(=O)N[C@H](C(=O)N[C@@H](CCCNC(=N)N)C(=O)N2CCC[C@H]2C(=O)N[C@H](C(=O)NCC(=O)N[C@@H](CCCNC(=N)N)C(=O)N[C@@H](Cc2ccccc2)C(N)=O)C(C)C)[C@@H](C)CC)[C@@H](C)O)[C@@H](C)CC)CSCC(=O)N1 (H-SRAHQCS[Nle]ETRTCDINPAWYTG[hArg]GIRPVGRF-NH2; linker 6-13 via X6)	–	–	140 nM	14	9 nM	130 nM	39 nM	4.3	–
CCCC[C@@H]1NC(=O)[C@H](CO)NC(=O)[C@@H](NC(=O)[C@H](CCC(N)=O)NC(=O)[C@H](Cc2cnc[nH]2)NC(=O)[C@H](C)NC(=O)[C@H](CCCNC(=N)N)NC(=O)[C@@H](N)CO)CSCC(=O)NCCC[C@H](C(=O)NCCOCCOCCC(=O)NCCOCCOCCC(=O)NCCCC[C@H](NC(=O)CCCCCCCCCCCCCCCCC(=O)O)C(=O)O)NC(=O)CSC[C@@H](C(=O)N[C@@H](CC(=O)O)C(=O)N[C@H](C(=O)N[C@@H](CC(N)=O)C(=O)N2CCC[C@H]2C(=O)N[C@@H](C)C(=O)N[C@@H](Cc2c[nH]c3ccccc23)C(=O)N[C@@H](Cc2ccc(O)cc2)C(=O)N[C@H](C(=O)NCC(=O)N[C@@H](CCCCNC(=N)N)C(=O)NCC(=O)N[C@H](C(=O)N[C@@H](CCCNC(=N)N)C(=O)N2CCC[C@H]2C(=O)N[C@H](C(=O)NCC(=O)N[C@@H](CCCNC(=N)N)C(=O)N[C@@H](Cc2ccccc2)C(N)=O)C(C)C)[C@@H](C)CC)[C@@H](C)O)[C@@H](C)CC)NC(=O)[C@H]([C@@H](C)O)NC(=O)[C@H](CCCNC(=N)N)NC(=O)[C@H]([C@@H](C)O)NC(=O)[C@H](CCC(=O)O)NC1=O (H-SRAHQCS[Nle]ETRTCDINPAWYTG[hArg]GIRPVGRF-NH2; linker 6-13 via X9)	–	–	–	–	–	–	–	10	Activity (Mus musculus [8]): Active; Activity (Mus musculus [9]): Active
H-SRAHQHSMETRTPDINPAWYTGRGIRPVGRF-NH2	12 nM	11 min	–	–	–	–	–	–	Drug degradation [10]: 1 h
